Drawing on PubChem BioAssay AID651723 (Broad Institute, 2012), this text covers activation for 76 molecules.

“And” between values parts separate entries of the source, which are not always exact repeats. Equal entries are not always repeated. The campaign covered roughly 350,000 compounds. About 740 (0.21%) were called active. The full list was thinned out, with actives kept by preference. A number with no mark means an inactive call.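 The calls were made as follows: active = every replicate reaching activation of at least 50%, whatever the mean replicate activation; inconclusive = replicates that disagree or another doubt; inactive = the rest.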

The assay is described as follows: increased acetylated PGC1a in cells – cell-based, U2OS, AlphaScreen, signal-increasing mode, PGC1a modulator project, primary screen (AID 651723). Particulars: U2OS PGC1a acetylation AlphaScreen, overnight; at 15.6 µM; stronger effect = higher value. An outline of the steps: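 System: Flag-PGC1a/GCN5 U2OS cells | Quantity: 7000 cells/well | Times: Overnight compound treatment, 37 °C | Measured by: AlphaScreen proximity luminescence, anti-acetyl-lysine antibody | Dosing: One concentration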
In the case of `CCOC(=O)c1ccc2[nH]c(C)c(CN3CCN(C)CC3)c(=O)c2c1`, the activation was -59.3%.
The same measure for `COc1ccc(-c2ccc(CCC(=O)O)n2NC(=O)c2ccc(C(C)(C)C)cc2)cc1`: -43.5%; for `CC[C@H]1CN2CCc3cc(OC)c(OC)cc3[C@@H]2C[C@@H]1C[C@H]1NCCc2cc(OC)c(OC)cc21`: -83.7%.
Take `CCOC(=O)c1c(-c2ccc(C)cc2C)csc1NC(=O)CSc1nnnn1C`: the activation was -46.2%.
The value for `COc1cccc(CNC(=O)CCC2CCCN(Cc3ccc(OC(F)F)cc3)C2)c1` (stereo unspecified) was -52.5%; that for `COc1ccc(C#Cc2ccc([C@H]3[C@@H](CO)N4CCCCN(C(=O)Nc5ccccc5)C[C@H]34)cc2)cc1` was 77.7% (active).
The value for `CCCCC(=O)Nc1ccc(C(=O)NCCCn2ccnc2)cc1` was 71.6% (active); that for `COc1ccc(CC(NC(C)=O)C(=O)N2CCN(C(=O)Nc3cccc(Cl)c3)CC2)cc1OC` (stereo unspecified) was -50.7%.
In the case of `COc1ccc(C2CC(c3cccs3)=NN2c2nc(C)c(C(C)=O)s2)cc1OC` (stereo unspecified), the activation is 83.1% (active).
The value for `O=S(=O)(c1ccc(Br)cc1)n1ccc2ccccc21` was -40.2%; that for `NC(=O)N/N=C\c1cccs1` was -76.7%.
As to `CCOC(=O)C1=CC[C@@H](c2ccccc2)N(S(=O)(=O)c2ccc(C)cc2)[C@H]1c1ccc(CC)cc1`, the activation was 75.7% (active).
The value for `CCN(CC)C(=O)c1ccc(O)c(OC)c1` was -55.9%.
Consider `Cc1cccc(CS(=O)(=O)c2ncc(Cl)c(C(=O)Nc3ccc(F)cc3)n2)c1`, for which the activation was 138% (active).
As to `COc1ccc(N(Cc2cc3cc(OC)ccc3[nH]c2=O)S(C)(=O)=O)cc1`, the activation was 69.9% (active).
The value for `Cc1noc(C)c1S(=O)(=O)N(C)C[C@H]1Oc2ccc(NS(=O)(=O)c3cccs3)cc2C(=O)N([C@H](C)CO)C[C@H]1C` was -48%; that for `N=C1C(c2nc3ccccc3s2)=C(O)CN1NC(=O)c1ccc([N+](=O)[O-])cc1` was -100%; that for `c1ccc2c(-c3nn4nnnc4c4ccccc34)cccc2c1` was 71% (active).
With `N#Cc1ccc(C(c2ccc(C#N)cc2)n2cncn2)cc1`, the activation is -48.6%.
The same measure for `COCC(=O)Nc1ccc2c(c1)OC[C@@H](C)N(CCc1ccccc1)C[C@H](C)[C@@H](OC)CN(C)C2=O`: -52.2%.
The same measure for `O=C(CSc1nnc(Cn2cnc3ccccc32)o1)c1ccccc1`: 59.8% (active); for `COc1ccc(S(=O)(=O)N2CCN(C(=O)c3cccs3)CC2)cc1OC`: -44%.
The value for `Cc1noc(C)c1S(=O)(=O)Nc1ccc2c(c1)C(=O)N([C@@H](C)CO)C[C@@H](C)[C@@H](CN(C)S(=O)(=O)c1ccccc1)O2` was -50.3%; that for `COc1cc(NC(=O)c2[nH]cnc2C(N)=O)cc(C(=O)Nc2cccc(C(F)(F)F)c2)c1` was -62.8%.
Turning to `CCOC(=O)c1c(NC(=O)CSc2cn(CC)c3ccccc23)sc2c1CCC2`, the activation was 67.2% (active).
In the case of `O=S(=O)(NCc1ccccc1Br)c1ccccc1Br`, the activation is 55.2% (active).
The same measure for `Cc1cccc(-c2ccc(C3[C@@H]4CN(C(=O)Nc5ccc(C(F)(F)F)cc5)C[C@H]3N4)cc2)c1` (stereo partly specified): -92.4% and -92.8%.
`O=[N+]([O-])c1c(NCCO)cc(Sc2nc3ccccc3s2)c2nonc12`: the activation was -45%.
The same measure for `COc1ccc(C(=O)/C=C/c2cccnc2)c(OC)c1`: 70.7% (active).
The value for `CCOC(=O)CSc1nccc(N(C)C)c1C#N` was -9.86%; that for `Cc1[nH]c(=O)c(C(=O)/C=C/c2ccccc2)c2c1CCCC2` was -53.2%; that for `Cc1cc(C)nc(S/C=C/C(=O)c2ccccc2)n1` was 63.2% (active).
The same measure for `CCc1ccc(NC(=O)CSc2nnc(-c3cnccn3)n2Cc2ccco2)cc1`: -45.6%; for `CN1OC[C@@H]2CN(S(=O)(=O)c3cccc4ccccc34)[C@H](c3ccc(N4CCCCC4)cc3)C[C@@H]21`: -47.9%; for `CN(C)c1ccc(-n2cccc2/C=N/n2cnnc2)cc1`: -55.5%.
`O=C(/C=C/Sc1ncn[nH]1)c1ccc(Cl)cc1`: the activation was 109% (active).
The value for `O=S(=O)(O)c1nc2ccccc2n1Cc1ccc(Cl)cc1` was -47.2%; that for `Cc1cc(C(=O)NNS(=O)(=O)c2ccccc2C(F)(F)F)nn1C(C)(C)C` was 259% (active); that for `CC/C(=N\NC(=O)c1ccccc1Cl)c1ccc(Br)s1` was -82.8%.
The same measure for `N#Cc1cccc(NC(=O)COC(=O)c2ccccc2C(=O)c2ccc(Cl)c([N+](=O)[O-])c2)c1`: -46.9%.
Regarding `COCC(=O)Nc1ccc2c(c1)OC[C@H](C)N(C(=O)c1ccccc1F)C[C@H](C)[C@H](OC)CN(C)C2=O`, the activation is -42.9%.
For `Cc1cc(C(=O)N/N=C\C(Br)=C\c2ccccc2)c(C)o1`, the activation is 85.5% (active).
`N#Cc1c(N)nc2c3c(sc(=N)c2c1N)NC(=O)CC3c1ccccc1Cl` (stereo unspecified): the activation was 67.8% (active).
The value for `CN1CCc2c(sc3c2c(NCc2ccco2)nc2nnnn23)C1` was -44.7%; that for `CC(C)Cc1nn2c(=O)cc(O)nc2s1` was -40.3%; that for `NC(=NC(=O)c1ccccc1)N1CCOCC1` was -84.1%.
In the case of `Cc1cc(C)cc(N(CC(=O)Nc2c(C)n(C)n(-c3ccccc3)c2=O)S(C)(=O)=O)c1`, the activation was -49.5%.
Turning to `COc1ccc(NC(=O)/C(Cl)=C(/Cl)S(=O)Cc2ccc(C)cc2)cn1` (stereo unspecified), the activation is -69.3%.
For `COc1ccc(-c2cc(=O)c3c(O)cc(O[C@@H]4O[C@H](CO[C@@H]5O[C@@H](C)[C@H](O)[C@@H](O)[C@H]5O)[C@@H](O)[C@H](O)[C@H]4O)cc3o2)cc1O`, the activation is -49.5%.
As for `CCc1ccc(N2CC(O)=C(c3nc4ccccc4c(=O)[nH]3)C2=N)cc1`, the activation was 165% (active).
The value for `O=C(NC1=CC(=O)c2ccccc2C1=O)c1ccccc1` was -80.8%.
The same measure for `COc1ccc(NC(=O)C2(C)Cc3c(-c4cccc(NC(C)=O)c4)ccnc3O2)cc1` (stereo unspecified): 71.2% (active); for `C[C@H](CO)N1C[C@H](C)[C@H](CN(C)Cc2ccc(C(=O)O)cc2)Oc2ncc(-c3ccccc3)cc2C1=O`: -41.5%; for `CCc1cc2c(N3CCN(c4nnc(CC)s4)CC3)ncnc2s1`: 53.5% (active).
The value for `CC(C)NC(=O)Nc1ccc2c(c1)C(=O)N([C@@H](C)CO)C[C@@H](C)[C@H](CN(C)S(=O)(=O)c1ccccc1)OCCCC[C@@H](C)O2` was -124%; that for `Cc1cc(C)c(S(=O)(=O)NCC2CCC(C(=O)NCc3ccc4c(c3)OCO4)CC2)c(C)c1` (stereo unspecified) was -43.2%; that for `COc1ccc(Oc2c(Cl)cnn(-c3ccccc3)c2=O)cc1` was 112% (active).
On to `S=C1NC(c2ccccc2)=NCN1c1ccc(Br)cc1`, for which the activation is -80.9%.
With `CC(C)(C)c1cc(C(=O)N/N=C/c2ccc([N+](=O)[O-])s2)n[nH]1`, the activation was 80.1% (active).
In the case of `CN1/C(=C\C(=O)c2oc3ccccc3c2N)C(C)(C)c2ccccc21`, the activation is -86.9%.
The value for `CC(C)C#Cc1cnc2c(c1)C(=O)N([C@@H](C)CO)C[C@@H](C)[C@@H](CN(C)C(=O)CN1CCOCC1)O2` was -58.3%; that for `Cc1cccc(C2C3=C(CCCC3=O)N=C3c4ccccc4C(=O)C32)c1` (stereo unspecified) was 80% (active).
For `CCc1ccc(NC(=O)Nc2ccncc2)cc1`, the activation was -48.9%.
As for `C[C@H]1CN([C@@H](C)CO)C(=O)c2cc(C#Cc3ccc(F)cc3)cnc2O[C@@H]1CN(C)C(=O)Nc1ccc(F)cc1`, the activation was -44%.
The value for `O=C(NCc1ccccc1)C(c1ccccc1)N(C(=O)c1csnn1)c1ccc(F)cc1` (stereo unspecified) was 85.7% (active); that for `CC(C)C(OC(=O)c1cccs1)C(=O)NC1CCCCC1` (stereo unspecified) was 90.6% (active).
The same measure for `O=C(Nc1cccc(Cl)c1)c1cncn1-c1ccc(F)cc1`: -44.8%; for `CCOCCc1nn2c(=O)cc(CSCC(=O)Nc3cccc(C)c3C)nc2s1`: -38.7%; for `COc1ccc(C(=O)NN(C)c2nc(-c3ccccc3)cc(C)c2S(C)(=O)=O)cc1`: 87.7% (active).
The value for `C=CCn1c(=NC(=O)c2ccc(S(=O)(=O)N3CCCC3)cc2)sc2cc(NC(C)=O)ccc21` was -51.1%; that for `Cc1nc(Nc2ccc3c(c2)OCCO3)c2nnn(Cc3ccccc3Cl)c2n1` was -56.2%.
Regarding `Cc1cc(C)c2c(-n3cccc3)c(C(=O)NNS(=O)(=O)c3ccc(F)cc3)sc2n1`, the activation is 132% (active).
The value for `CCn1c(/C=C/c2ccc([N+](=O)[O-])o2)nc2ccccc2c1=O` was 149% (active).
With `COCCNC(=O)CSc1nc2c(n1-c1ccccc1)CCCC2`, the activation is -43.7%.
Consider `CCOc1ccccc1CN1CCN(C2CCC2)CC1CCO` (stereo unspecified), for which the activation was -74.8%.
In the case of `O=C(Nc1ccc2c(c1)OCO2)N[C@H]1CC[C@H](CCNC(=O)C2CCC2)O[C@@H]1CO`, the activation was -46.2%.
